Only a selection was taken, and hits are over-represented in it overall.
Yeast eIF2B – GCN4-lacZ reporter reduction in eIF2B-epsilon mutant yeast, primary screen, S. cerevisiae, eIF2B-epsilon R284H, Beta-Glo luminescence; inhibition, % at 25 µM (by protocol); 27,000 tested, 0.91% active; AID 688, 2007;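 active = mutant luminescence inhibited past about 50% while wild type luminescence and mutant growth stay under set limits, limit read from the data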
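Material: yeast eIF2B-epsilon R284H mutant carrying GCN4–beta-galactosidase fusion. Medium: YPD yeast growth medium. Incubation: 16 h growth with compound at 30 °C, 90 min Beta-Glo step. Signal: Beta-Glo luminescence plus absorbance at 595 nm. Evaluation: % inhibition of reporter signal and growth versus controls. Doses: 25 µM single dose.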
The depositor's hits bear a star.

SMILES | Yeast eIF2B
COc1cc(NC(=O)CCCC(=O)OCC(F)(F)C(F)F)nc(OC)n1 | 18.6
COC(=O)c1ccc(C(=O)OC)c(NC(=O)CSc2nc(-c3ccco3)cc(C(F)(F)F)n2)c1 | 17.9
Cc1nc(COC(=O)c2ccc(S(=O)(=O)N3CCCC3)cc2)cs1 | -14.9
CC(=O)c1c(C)[nH]c(C(=O)OCC(=O)N2CCc3ccccc32)c1C | 10.0
Cc1ccc(-c2cn(S(=O)(=O)c3cccc4nsnc34)nc2N)cc1 | 58.2*
Cc1ccc(S(=O)(=O)NCCC(=O)O)cc1 | 34.6
CCOC(=O)CSc1nc(N2CCOCC2)c2c(c1C#N)CC(C)(C)N(C)C2 | 11.5
Cc1ccc(-c2nc3ccc(NS(=O)(=O)c4ccccc4)cc3[nH]2)o1 | 15.3
O=C(Nc1cccc2nsnc12)C1CC(=O)N(c2ccccc2)C1 (stereo not drawn) | -13.5
CN1C(=O)N(C)C2(c3ccccc3)NC(=O)NC12c1ccccc1 (stereo not drawn) | 53.9*
CC(=O)c1cccc(-n2nnnc2SCC(=O)Nc2ccccc2N2CCCCC2)c1 | 19.4
COc1ccc(C2Oc3ccccc3N2C(C)=O)cc1 (stereo not drawn) | 0.2
CCCN1Cc2cccc(C(=O)Nc3ccc(N4CCN(CC)CC4)cc3)c2C1=O | 14.7
C=CCn1c(Cc2cccs2)nnc1SC/C=C/c1ccccc1 | 12.6
COc1ccccc1NC(=O)CN(c1ccc(C)cc1)S(=O)(=O)c1c(C)n[nH]c1C | 19.4
Cc1ccc(C)n1-c1sc2c(c1C#N)CCCC2 | 2.2
Cc1csc2nc(CSc3nc4ccccc4o3)cn12 | 12.6
CC(=O)Nc1cccc(NC(=O)CSc2nnnn2C)c1 | 2.9
CCCc1ccc(OCc2ccc(C(=O)N3CCN(c4ccccn4)CC3)o2)c(OC)c1 | 13.6
Cc1cccc(-c2n[nH]c(=S)n2Cc2ccccc2)c1 | 27.3
CC1(c2ccccc2)NC(=O)N(CC(=O)N2CCOCC2)C1=O (stereo not drawn) | 44.3
CCC(=O)Nc1ccccc1Nc1cc(C#N)c(C#N)cc1[N+](=O)[O-] | 11.9
CC(C)c1ccc2c(c1)C1(NN=C(c3ccccc3)S1)C(=O)N2 (stereo not drawn) | -2.1
COc1ccc(CCNC(=O)c2c[nH]c3ccccc3c2=O)cc1OC | 4.5
c1ccc2[nH]c(CSc3nc4ccccc4o3)nc2c1 | -0.8
SMILES | Yeast eIF2B
COc1ccccc1-c1nc(C#N)c(NCc2ccc(F)cc2)o1 | 16.0
CCn1c(SCC(=O)Nc2cc(OC)ccc2OC)nnc1C1CCCCC1 | 20.1
Nn1c(COc2cccc(Br)c2)nnc1SCC(=O)N1CCc2ccccc2C1 | 50.5*
Cc1cc(S(=O)(=O)N2CCN(c3ncccn3)CC2)ccc1-n1cnnn1 | -24.9
Cc1ccc(N2CC(C(=O)Nc3ccccc3C(=O)NC3CCCCC3)CC2=O)cc1C (stereo not drawn) | 54.0*
Cc1ccc(C)c(N=C2CCCN2Cc2ccccc2)c1C#N | 56.8*
Cn1c(=O)c(=O)n(C)c2cc(S(=O)(=O)N3CCCCCC3)ccc21 | 57.6*
O=C(Nc1ccccc1C(=O)NC1CCCCC1)c1ccco1 | 16.6
COc1cc(C(=O)OCC(=O)Nc2c(F)c(F)c(F)c(F)c2F)cc(OC)c1OC | 15.1
Cc1ccc(NC(=O)CSc2nc(-c3ccco3)cc(C(F)(F)F)n2)cc1C | 29.9
COc1cc(OC)c(-c2nn3c(-c4ccco4)nnc3s2)cc1OC | 14.8
CCc1c(C)nc2cc(-c3ccc(OC)c(OC)c3)nn2c1N1CCCC1 | 15.2
Cn1nc(C(=O)N2CCCC2)c2ccccc2c1=O | 29.8
Cc1cc(C(=O)COC(=O)C2=NNC(=O)CC2)c(C)n1-c1cccc(C(F)(F)F)c1 | 3.4
COc1ccc(NC(=O)C(=O)NCCN2CCN(C(=O)c3cccs3)CC2)cc1 | 51.6*
CCN(CC)CCn1c2ccccc2c2cnc(N)c(C#N)c21 | -13.5
CC(=O)Nc1sc2c(c1C#N)CCCC2 | -6.8
Clc1ccc2nc(N3CCCCC3)[nH]c2c1 | 36.9
OC(c1ccccc1)(c1ccc(F)cc1)C(c1ccccc1)N1CCOCC1 (stereo not drawn) | 11.0
CC(=O)c1cccc(-n2nnnc2SCC(=O)Nc2cccc(NC(=O)c3ccco3)c2)c1 | 61.4*
CCn1c(SCc2cccc(C)c2)nnc1-c1ccc(C)cc1 | 16.5
CC(c1ccco1)N(C(=O)CSc1ccc(Br)cc1)c1ccccn1 (stereo not drawn) | 38.9
Cc1cc2n(n1)SC(Nc1ccccc1)N2 (stereo not drawn) | 55.4*
O=C(O)c1c[nH]c2ccc(S(=O)(=O)N3CCN(c4ccc(F)cc4)CC3)cc2c1=O | 10.5
CCN(Cc1ccccc1)C(c1cc2ccc(C)cc2[nH]c1=O)c1nnnn1CCOC (stereo not drawn) | 18.7
CC12CCC(c3c(C(=O)Nc4nccs4)nn(-c4ccccc4)c31)C2(C)C (stereo not drawn) | 1.4
Cc1c(C(=O)N2CCCC2)sc(NC(=O)c2ccc(Cl)cc2)c1C#N | 71.4*
Cn1nnnc1SCC(=O)N1CCc2ccccc2C1 | 10.7
